# According to ChEMBL document CHEMBL1137995, “Synthesis of some newer analogues of substituted dibenzoyl phenol as potent anti-inflammatory agents” (Bioorg Med Chem Lett, 2004):
# Calls of active or inactive are those of the source. No cut-off for these calls is given here.
# What was measured:
# [1] = organism: Oryctolagus cuniculus; assay: Percent inhibition of cyclooxygenase activity of compound at 10 uM concentration; assay type: functional
# Procedure, shortened: (§1)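 Microsomes came from rabbit distal colon mucosa, homogenized in Tris pH 8.0, centrifuged, resuspended and recentrifuged, and used immediately. Microsomes were preincubated with test agent 10 min at 37 °C in Tris–HCl pH 8.0 containing 2 mM glutathione, 5 mM L-tryptophan and 1 µM haematin. Then 20 µM arachidonic acid with [1-14C] tracer was added and reacted 5 min at 37 °C. PGE2 was separated by HPLC, radioactivity counted by scintillation, and inhibition taken against paired controls.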
# [2] = system: Rattus norvegicus; assay: Ulcerogenic activity was measured in fasting rat with ulcer on peroral administration of 400 mg/kg; assay type: functional; conditions: route oral
# Procedure, shortened: (§2)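 Rats (200–230 g), ten per group, fasted 24 h, given a single oral dose of 100, 200 or 400 mg/kg. Animals were killed 5 h after dosing. Stomach and small intestine were examined under a microscope for hyperaemia, epithelial shedding, petechiae, frank haemorrhage, and erosion or ulceration. Values are percent of animals showing hyperaemia or showing ulcer.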
# [3] = Acute lethal dose of compound was determined in mice when administered perorally; assay type: ADME; conditions: mouse, in vivo, po; read-out: ALD50
# Procedure, shortened: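 Albino mice (25–30 g), groups of 10 per dose level, given test compound at several dose levels. Percent mortality in each group was recorded 24 h after dosing. The approximate 50% lethal dose (ALD50) was calculated by the Smith method.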
# [4] = system: Rattus norvegicus; assay: Ulcerogenic activity was measured in fasting rat with ulcer on peroral administration of 100 mg/kg; assay type: functional; conditions: route oral; procedure, shortened: as §2
# [5] = system: Rattus norvegicus; assay: Percent of carageenam induced paw oedema inhibition in rat as a measure of anti-inflammatory activity at 20 mg/kg dose on peroral administration; assay type: functional; conditions: route oral
# Procedure, shortened: (§3)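 Albino rats (125–160 g), five per group, dosed orally at 20, 40 or 80 mg/kg. After 30 min, 0.2 mL of 1% carrageenan in 0.9% NaCl was injected subcutaneously into the plantar aponeurosis of the hind paw. Paw volume was read by water plethysmometer at injection and at 3 h. Inhibition = (1 − Gt/Gc) × 100 against a carrageenan-only control group of five rats.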
# [6] = system: Rattus norvegicus; assay: Ulcerogenic activity was measured in fasting rat with hyperaemia on peroral administration of 400 mg/kg; assay type: functional; conditions: route oral; procedure, shortened: as §2
# [7] = system: Rattus norvegicus; assay: Ulcerogenic activity was measured in fasting rat with hyperaemia on peroral administration of 100 mg/kg; assay type: functional; conditions: route oral; procedure, shortened: as §2
# [8] = system: Rattus norvegicus; assay: Ulcerogenic activity was measured in fasting rat with hyperaemia on peroral administration of 200 mg/kg; assay type: functional; conditions: route oral; procedure, shortened: as §2
# [9] = system: Rattus norvegicus; assay: Percent of carageenam induced paw oedema inhibition in rat as a measure of anti-inflammatory activity at 40 mg/kg dose on peroral administration; assay type: functional; conditions: route oral; procedure, shortened: as §3
# [10] = organism: Rattus norvegicus; assay: Effective dose of compound for anti-inflammatory activity; assay type: functional
# [11] = system: Rattus norvegicus; assay: Percent of carageenam induced paw oedema inhibition in rat as a measure of anti-inflammatory activity at 80 mg/kg dose on peroral administration; assay type: functional; conditions: route oral; procedure, shortened: as §3
# [12] = system: Rattus norvegicus; assay: Ulcerogenic activity was measured in fasting rat with ulcer on peroral administration of 200 mg/kg; assay type: functional; conditions: route oral; procedure, shortened: as §2
# [13] = organism: Oryctolagus cuniculus; assay: Percent inhibition of cyclooxygenase activity of compound at 10 uM concentration; No inhibition; assay type: functional; procedure, shortened: as §1
Structure (SMILES),Inhibition [1] [%],Ulcerogenic activity [2] [%],LD50 [3] [mg/kg],Ulcerogenic activity [4] [%],Antiinflammatory Activity [5] [%],Ulcerogenic activity [6] [%],Ulcerogenic activity [7] [%],Ulcerogenic activity [8] [%],Antiinflammatory Activity [9] [%],ED50 [10] [mg/kg],Antiinflammatory Activity [11] [%],Ulcerogenic activity [12] [%],inhibition [13]
Cc1ccc(C(=O)c2cc(C)cc(C(=O)c3ccc(C)cc3)c2O)cc1,87,40,> 1000,20,22.2,100,50,70,45.4,60.2,77.1,30,
CCCCC1C(=O)N(c2ccccc2)N(c2ccccc2)C1=O [PHENYLBUTAZONE],89,90,,30,31.3,90,30,60,35.5,,57.2,60,
Cc1cc(C(=O)c2ccccc2)c(O)c(C(=O)c2ccccc2)c1,,80,> 1000,40,13.7,60,20,40,22.2,77.5,45.5,50,inactive
Cc1ccccc1C(=O)c1cc(C)c(O)c(C(=O)c2ccccc2)c1,20,40,> 1000,10,14.1,100,40,60,29.5,78.3,55.3,20,
CC(=O)Oc1ccccc1C(=O)O [ASPIRIN],99,90,,80,30.4,90,30,60,35.5,98.3,59.6,90,
Cc1cc(C(=O)c2cccc(Cl)c2)c(O)c(C(=O)c2cccc(Cl)c2)c1,,12,> 1000,10,30.3,90,30,60,48.2,51.2,94.1,20,inactive
Cc1ccc(C(=O)c2cc(C(=O)c3ccccc3)cc(C)c2O)cc1,40,40,> 1000,10,20.1,100,70,90,29.1,62.5,62.8,20,
Cc1cc(C(=O)c2ccccc2C)c(O)c(C(=O)c2ccccc2C)c1,70,15,> 1000,5,16.6,90,50,70,33.2,77.2,64.1,10,
